Ecoli WT growth – blocks growth of wild type E. coli BW25113; E. coli BW25113 growth inhibition, OD600; inhibition, % at 10 µM; hit rate 0.05% among 20,000; in the data active means inhibition above about 40%;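 further: bacteria exposed to compound for 20 hours at 37 °C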
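System: bacterial strain in a whole-cell growth screen; medium: LB broth with 50 µg/mL kanamycin; detection: absorbance at 615 nm; schedule: 20 h exposure, 37 °C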
Starred values were filed as active, the others as inactive. Only a sample is shown.

How did CCOC(=O)c1ccccc1NC(=O)CN(c1ccccc1)S(=O)(=O)N(C)C do in these assays?
Ecoli WT growth: -10

How did CCOP(=O)(c1ccc(N(C)C)cc1)C(O)c1ccc(Cl)cc1 (stereo not drawn) do in these assays?
Ecoli WT growth: -14

Results for Cc1ccccc1-n1nc(C)c2cc(C(=O)NCc3cccnc3)sc21 ?
Ecoli WT growth: -4

Results for O=C(CSc1ncnc2c1oc1ccccc12)NCc1ccco1 ?
Ecoli WT growth: 3

What do the screens show for `CCOC(=O)c1sc(NC(=O)COC(=O)Cn2cnc3ccccc32)c(C(=O)OCC)c1C`?
Ecoli WT growth: 0

Results for CC1=C(C(=O)Nc2ccccc2C)C(c2ccc(C)o2)N2C(=O)CSC2=N1 (stereo not drawn) ?
Ecoli WT growth: 2

Results for O=C(CSc1ncnc2ccccc12)N1CCN(c2ccccc2)CC1 ?
Ecoli WT growth: 5

What do the screens show for `CC1CCN(c2c(NCc3ccc(C(=O)N4c5ccccc5CC4C)cc3)c(=O)c2=O)CC1` (stereo not drawn)?
Ecoli WT growth: -3

What do the screens show for `Cc1noc(C)c1C(=O)Nc1nc(C23CC4CC(CC(C4)C2)C3)cs1`?
Ecoli WT growth: -26

What do the screens show for `COC(=O)c1cc(Br)c(=O)n(Cc2ccc(OC)c(OC)c2)c1`?
Ecoli WT growth: -16

Results for CC1=C(C(=O)OC(C)C)C(C)C(C(=O)OC(C)C)=C(C)N1 ?
Ecoli WT growth: 8

How did CCCc1nc2ccccc2n2cc3c(=O)n(C)c(=O)n(C)c3c12 do in these assays?
Ecoli WT growth: -22

What do the screens show for `CC1=Nn2c(nnc2-c2ccc(F)cc2)SC1`?
Ecoli WT growth: -2

Results for CCC(NS(=O)(=O)c1ccc(C)cc1)C(=O)Nc1ccc(NC(C)=O)cc1 (stereo not drawn) ?
Ecoli WT growth: -26

Results for CCN(CCNC(=O)C1CCN(S(=O)(=O)c2cccc3cccnc23)CC1)c1ccccc1 ?
Ecoli WT growth: 6

Results for CCCN(CCC)C(=O)CSc1nc2ccccc2c(=O)n1C1CCCC1 ?
Ecoli WT growth: -3

What do the screens show for `CC(=O)NC(C)C(=O)OCc1ccc(Cl)cc1Cl` (stereo not drawn)?
Ecoli WT growth: -5

Results for Cc1ccc(C)c(NS(=O)(=O)c2ccc(NC(=O)c3ccco3)cc2)c1 ?
Ecoli WT growth: -7

What do the screens show for `O=C1CN(c2nc3ccccc3n3cnnc23)CC(=O)N1CCc1ccccc1`?
Ecoli WT growth: -5

Source: PubChem (SRMLSC)
